Compound activity deposited in PubChem by several laboratories.
LANA-H2A inh: blocks KSHV LANA binding to histone H2A/H2B | Q9QR71 | cell-free LANA-H2A/H2B peptide, fluorescence polarization | inhibition, % (test concentration not listed) | hit rate 0.6% among 320,000; in the data active means inhibition mostly above about 10%, no sharp cut-off; inactive means mostly below about 6.7%
TRPML3 ag: activates the human TRPML3 channel; Q8TDD5; HEK293 TRPML3-YFP, Fluo-8 calcium fluorescence; 100% = the carbachol control signal; activation, % at 3 µM; hit rate 0.29% among 220,000; AID 1448;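 active means activation above its plate's cutoff, the mean activation of the plate's test wells plus 3 SD, cut at about 12% in these data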;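 further: 0% = DMSO only wells and 100% = carbachol wells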
Target sequence (Q8TDD5 whole entry, looked up): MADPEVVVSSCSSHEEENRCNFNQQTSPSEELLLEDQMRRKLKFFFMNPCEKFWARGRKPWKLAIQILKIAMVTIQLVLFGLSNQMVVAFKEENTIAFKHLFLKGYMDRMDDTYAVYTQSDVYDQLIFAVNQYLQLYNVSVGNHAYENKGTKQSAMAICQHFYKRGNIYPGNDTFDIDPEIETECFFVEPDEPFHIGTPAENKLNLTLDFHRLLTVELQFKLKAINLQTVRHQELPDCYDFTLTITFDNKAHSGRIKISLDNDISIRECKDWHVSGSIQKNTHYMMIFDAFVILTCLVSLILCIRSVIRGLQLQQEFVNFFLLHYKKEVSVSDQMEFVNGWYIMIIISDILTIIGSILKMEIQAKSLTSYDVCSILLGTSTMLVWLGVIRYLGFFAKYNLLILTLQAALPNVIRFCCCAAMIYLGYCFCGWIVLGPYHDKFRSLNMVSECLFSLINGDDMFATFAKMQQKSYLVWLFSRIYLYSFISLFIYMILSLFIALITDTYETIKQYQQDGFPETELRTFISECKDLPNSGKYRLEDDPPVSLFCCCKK
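Test system: TRPML3-YFP stable HEK293 cells. Doses: single point at 3 µM. Incubation: dye loading 1 h 37 °C then 30 min ambient, 125 s read. Signal: Fluo-8 calcium dye fluorescence, ex 470-495, em 515-575 nm. Measure: percent activation from peak-to-basal fluorescence ratio, scaled between DMSO and carbachol.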
TAAR1 ag: agonists of human TAAR1; Q96RJ0; CHO RD-HGA16 TAAR1, Fluo-8 calcium fluorescence; vehicle wells 0%, saturating PEA agonist 100%; activation, % at 3 µM; hit rate 0.99% among 360,000; AID 624467;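 active means activation above the mean activation of all test compounds in the run plus 3 SD, cut at about 38% in these data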
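System: CHO-derived RD-HGA16 cells with stable Gα16 and human TAAR1. Times: 17-24 h plating, Fluo-8 75 min 37 °C, 30 min RT. Measured by: calcium-sensitive Fluo-8 signal, excitation 470-495, emission 515-575 nm. Read-out basis: % activation relative to PEA EC100 response. Control set: DMSO and PEA EC100. Repeats: no replicates (n 1).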
TAAR1 antag: human TAAR1 antagonism. CHO RD-HGA16 TAAR1, Fluo-8 calcium fluorescence, antagonist. inhibition, % at 3 µM. hit rate 1.5% among 360,000;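 active means inhibition above a per-plate cutoff, the mean inhibition of test compounds on that plate plus 3 SD, cut at about 49% in these data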;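 further: 0% = DMSO plus EC80 beta-PEA response and 100% = DMSO alone without agonist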
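Test system – hTAAR1-expressing CHO RD-HGA16 cells, Gα16-coupled · Reagent – β-PEA at EC80 concentration, post-compound challenge · Compound dosing – 3 µM, single point · Timing – 140 s kinetic read after compound, 140 s after agonist · Detection – Fluo-8 intracellular calcium dye fluorescence, real-time kinetic reads · Control set – DMSO and EC80 PEA controls · Repeats – n of 1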
GPR7 antagonist: antagonists of human GPR7 (neuropeptides B/W receptor 1) | GPR7-expressing cells, fluorescence antagonist assay | inhibition, % at 4.4 µM | hit rate 1.1% among 290,000 | AID 1861; in the data active means inhibition above about 16%, passing the limit was not always enough;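 further: cells stimulated with the agonist NPW; 0% = agonist with vehicle and 100% = vehicle without agonist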
zfTRPN1 agonist: agonists of zebrafish TRPN1 channel; HEK293 zebrafish TRPN1-YFP, Fluo-8 calcium fluorescence; 100% = response to 87 µM carbachol; AID 1424; activation, % at 3 µM; hit rate 0.18% among 220,000;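 active means activation above its plate's cutoff, the mean activation of test wells on that plate plus 3 SD, cut at about 19% in these data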;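 further: 0% = DMSO alone and 100% = 87 µM carbachol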
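Assay system: Zebrafish TRPN1-YFP in HEK293 cells | Incubation: Dye loading 1 h at 37 °C, then 30 min room temperature | Measured by: Kinetic Fluo-8 fluorescence, ex 470-495, em 515-575 nm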
TAAR1 ag conf: human TAAR1 agonism, confirmed; shares compounds with TAAR1 ag; CHO RD-HGA16 TAAR1, Fluo-8 calcium fluorescence; scaled: DMSO 0%, maximal phenethylamine 100%; activation, % at 3 µM; hit rate 82% among 2,400; AID 651783;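 active means activation above a cutoff set at the run's mean compound activation plus 3 SD, cut at about 39% in these data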
Ga16 ag counter: nonselective agonism, TAAR1 counter-screen; CHO-Ga16 parental, Fluo-8 calcium fluorescence; normalized to maximal ATP response, DMSO zero; shares compounds with TAAR1 ag; hit rate 50% among 2,400; AID 651787; activation, % at 3 µM;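 active means activation above the run cutoff, the mean activation over all tested wells plus 3 SD, cut at about 12% in these data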;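 further: 0% = DMSO wells and 100% = maximal ATP response on the peak over basal ratio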
TAAR1 desens: human TAAR1 agonist that also desensitizes the receptor; shares compounds with TAAR1 ag; CHO RD-HGA16 hTAAR1, Fluo-8 calcium, beta-PEA response inhibition; inhibition, % at 3 µM; hit rate 46% among 2,400; AID 651951;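 active means inhibition above the run cutoff, the mean inhibition of all test compounds plus 3 SD, cut at about 49% in these data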;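 further: beta-PEA stimulus applied at its EC80; loss of beta-PEA calcium signal after compound pretreatment read as receptor desensitization; 0% = DMSO with beta-PEA at EC80 and 100% = DMSO alone without agonist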
Ga16 nonsel ant: nonselective Ga16 antagonist in TAAR1 agonist counter-screen; shares compounds with TAAR1 ag; CHO-Ga16 ATP-induced calcium, Fluo-8 fluorescence; inhibition, % at 3 µM; hit rate 39% among 2,400; AID 651952;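 active means inhibition above the plate's mean compound inhibition plus 3 SD, computed per plate, cut at about 22% in these data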;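 further: 0% = EC80 ATP with DMSO and 100% = DMSO wells without ATP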
Active calls of the source: *; . = not tested or not shown. Rows were chosen to be rich in hits. Some 3.4% of all compounds tested hit in one or more screens of this group.

SMILES	LANA-H2A inh	TRPML3 ag	TAAR1 ag	TAAR1 antag	GPR7 antagonist	zfTRPN1 agonist	TAAR1 ag conf	Ga16 ag counter	TAAR1 desens	Ga16 nonsel ant
O=C(N=Nc1c(O)n(C2OC(=O)c3ccccc32)c2ccccc12)c1ccc(O)cc1 (centres undefined)	11	1	71*	35	27	0	8	8	14	19
CC(=O)c1ccc(C(=O)Nc2nnc(-c3ccc(Cl)cc3)o2)cc1	0	.	1	-11	.	.	.	.	.	.
COc1ccc(S(=O)(=O)n2nc(OC(=O)c3ccccc3Br)cc2N)cc1	4	-1	97*	47	15	0	84*	44*	39	9
O=C(CNCc1ccccn1)N1CCc2ccccc2C1	-4	-1	47*	3	0	1	28	0	-2	6
Nc1nonc1-n1nnc(C(=O)N/N=C/c2cccc(F)c2)c1-c1ccccc1	-1	.	55*	0	7	.	39*	18*	16	11
Cc1cccc2cc(C#N)c(N3CCN(C)CC3)nc12	-2	1	67*	1	-7	1	76*	1	45	6
CC(C)(C)C1CCc2onc(C(=O)NC3CCCC3)c2C1 (centres undefined)	6	-1	45*	-24	-11	-2	71*	39*	9	5
COc1ccc(NC(=O)Cc2ccc(Cl)cc2Cl)cn1	9	0	56*	1	-7	-1	24	7	13	8
COC(=O)[C@]12C[C@H](CC(=O)NCCC(C)C)C(=O)N(Cc3ccc4c(c3)OCO4)C1=C[C@H](COCc1ccccc1)O[C@@H]2C	.	.	-2	-32	.	.	.	.	.	.
Cc1cc(C(=O)CSc2nnnn2C)c(C)n1CCc1ccc(F)cc1	0	-1	44*	11	2	-1	63*	6	14	10
NNCCc1ccccc1	-1	0	75*	30	0	2	94*	2	76*	5
COc1ccc(Nc2cc(C)nc(N3CCOCC3)n2)cc1	5	0	49*	3	-17	-1	70*	5	38	6
COC(=O)C1=C(C)N(Cc2ccccc2C(F)(F)F)C(=NCc2ccc(C(F)(F)F)cc2)NC1c1ccccc1 (centres undefined)	.	.	3	-16	.	.	.	.	.	.
O=C(CN(c1ccc(F)cc1)S(=O)(=O)c1ccc2c(c1)OCCO2)NCc1ccccc1	3	0	6	4	-5	0	.	.	.	.
Cc1ccc(/C=N/NC(=O)c2nnn(-c3nonc3N)c2-c2cccs2)cc1	-2	.	131*	78*	-5	.	129*	96*	79*	43*
Cc1c(C(=O)NCc2ccc(C(F)(F)F)cc2)sc(=O)n1Cc1cccc(F)c1	.	.	127*	100*	.	.	114*	77*	97*	71*
COc1ccc(/C=C/C(=O)NC(=S)NNC(=O)Cc2cccs2)cc1	5	0	48*	28	-9	2	30	19*	24	25*
COc1ccc(NC(=O)N2CCCC(c3ccccc3)C2)cc1 (centres undefined)	-6	.	55*	27	1	.	61*	0	33	13
Cc1cc(C)c(S(=O)(=O)NCCc2ccccc2)c(C)c1	-2	0	46*	0	-11	-1	52*	0	29	13
O=C(CC1CCCC1)N[C@H](C(=O)N1CCC[C@H]1C(=O)NC1CCCC1)c1ccccc1	.	.	0	-8	.	.	.	.	.	.
COc1cccc(/C=N/Nc2ncnc(N)c2[N+](=O)[O-])c1OC	-5	1	.	.	-10	-1	.	.	.	.
Cc1ccc(N2C(=O)c3ccc(C(=O)N4CCN(Cc5ccccc5)CC4)cc3C2=O)cc1	-3	3	87*	81*	-12	9	94*	49*	97*	74*
O=C1Nc2ccccc2C(=O)C1(Cl)Cc1ccccc1 (centres undefined)	-4	0	47*	9	2	-1	17	8	24	7
Cc1cc(C2=NNC(=NCCc3ccccc3)SC2)c(C)n1CC1CCCO1 (centres undefined)	-1	0	83*	68*	1	1	85*	4	57*	20
c1ccc(CCN2CN=C(Nc3nc4ccccc4s3)NC2)cc1	-1	0	79*	51*	-16	0	40*	0	11	3
SMILES	LANA-H2A inh	TRPML3 ag	TAAR1 ag	TAAR1 antag	GPR7 antagonist	zfTRPN1 agonist	TAAR1 ag conf	Ga16 ag counter	TAAR1 desens	Ga16 nonsel ant
COc1ccccc1CC(=O)NCCc1ccccc1	-1	.	69*	15	-2	.	85*	2	77*	5
COC(=O)[C@]12C[C@H](CC(=O)N3CCCC3)C(=O)N(Cc3ccccc3)C1=C[C@H](C(C)C)O[C@@H]2C1CC1	.	.	0	-20	.	.	.	.	.	.
COc1ccc(NC(=O)CN2CCc3ccccc3C2)cc1	.	.	4	-3	.	.	.	.	.	.
O=C(NCCc1ccc(O)cc1)c1[nH]c(C(F)(F)F)nc1-c1ccccc1	.	.	92*	69*	.	.	94*	8	90*	10
COC(=O)C1=C(C)N(C)C(=NCc2ccccc2)NC1c1ccccc1C(F)(F)F (centres undefined)	.	.	3	-15	.	.	.	.	.	.
CCC(=NCCc1ccccc1)C1=C(O)CCC1=O	-5	2	87*	87*	-13	0	104*	2	93*	-3
O=C(Cc1nnc(NC(=O)Nc2ccc(F)cc2)s1)Nc1ccccc1	-1	0	54*	20	2	2	65*	13*	68*	9
O=C(Cc1ccc(-n2cccc2)cc1)NCc1ccccc1Cl	3	-1	77*	50*	3	-2	1	0	-4	-1
COC(=O)c1ccc(Cl)c(NC(=O)CN(c2ccc(OC)cc2)S(=O)(=O)c2ccccc2)c1	-5	-1	13	23	-6	0	.	.	.	.
O=C(N[C@H](Cc1ccccc1)C(=O)N1CCCN(Cc2ccccc2F)CC1)[C@H]1O[C@@H](n2ccc(=O)[nH]c2=O)[C@H](O)[C@@H]1O	.	.	0	-28	.	.	.	.	.	.
CC1CCN(C(=O)c2ncn3c2C(=O)NC[C@@H]3C)CC1	.	.	3	1	.	.	.	.	.	.
